Test: organ radiation dose estimates, OLINDA 1.1, ICRP-60
Format: in vivo, human
Outline: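 Whole-body PET-MR ran as nine scans to 214 min. Organ VOIs were drawn in AMIDE, giving decay-corrected %IA per VOI; remainder = whole body minus measured organs. TIACs came from the exponential model (EXM) in OLINDA 1.1. Per-participant organ doses used 70 kg adult male or 55 kg female models in OLINDA 1.1. Effective dose (mSv) = organ absorbed doses × ICRP-60 tissue weighting factors.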

SMILES: COC(=O)[C@@H](N)CC(=O)Nc1ccc2c(c1)Cc1cc([18F])ccc1-2 [[^18F]RP-115, methyl N^4-(7-[^18F]fluoro-9H-fluoren-2-yl)asparaginate]
- Effective dose (whole body) (F1 (189 MBq)): 5.42 mSv
- Estimated absorbed dose, Adrenals (F1 (189 MBq)): 3.89 mGy
- Estimated absorbed dose, Brain (F1 (189 MBq)): 3.40 mGy
- Estimated absorbed dose, Breasts (F1 (189 MBq)): 1.79 mGy
- Estimated absorbed dose, Gallbladder wall (F1 (189 MBq)): 4.40 mGy
- Estimated absorbed dose, Heart wall (F1 (189 MBq)): 4.25 mGy
- Estimated absorbed dose, Kidneys (F1 (189 MBq)): 32.5 mGy
- Estimated absorbed dose, Liver (F1 (189 MBq)): 7.85 mGy
- Estimated absorbed dose, Lower large intestine wall (F1 (189 MBq)): 2.64 mGy
- Estimated absorbed dose, Lungs (F1 (189 MBq)): 12.3 mGy
- Estimated absorbed dose, Muscle (F1 (189 MBq)): 2.06 mGy
- Estimated absorbed dose, Osteogenic cells (F1 (189 MBq)): 2.94 mGy
- Estimated absorbed dose, Ovaries (F1 (189 MBq)): 2.83 mGy
- Estimated absorbed dose, Pancreas (F1 (189 MBq)): 6.10 mGy
- Estimated absorbed dose, Red marrow (F1 (189 MBq)): 2.15 mGy
- Estimated absorbed dose, Remainder (F1 (189 MBq)): 2.62 mGy
- Estimated absorbed dose, Skin (F1 (189 MBq)): 1.44 mGy
- Estimated absorbed dose, Small intestine (F1 (189 MBq)): 6.06 mGy
- Estimated absorbed dose, Spleen (F1 (189 MBq)): 8.87 mGy
- Estimated absorbed dose, Stomach wall (F1 (189 MBq)): 2.68 mGy
- Estimated absorbed dose, Thymus (F1 (189 MBq)): 7.08 mGy
- Estimated absorbed dose, Thyroid (F1 (189 MBq)): 1.88 mGy
- Estimated absorbed dose, Upper, lower intestine wall (F1 (189 MBq)): 3.09 mGy
- Estimated absorbed dose, Urinary bladder wall (F1 (189 MBq)): 18.8 mGy
- Estimated absorbed dose, Uterus (F1 (189 MBq)): 4.21 mGy
- Effective dose (whole body) (F2, no voiding (355 MBq)): 10.6 mSv
- Estimated absorbed dose, Adrenals (F2, no voiding (355 MBq)): 7.74 mGy
- Estimated absorbed dose, Brain (F2, no voiding (355 MBq)): 5.65 mGy
- Estimated absorbed dose, Breasts (F2, no voiding (355 MBq)): 2.93 mGy
- Estimated absorbed dose, Gallbladder wall (F2, no voiding (355 MBq)): 7.35 mGy
- Estimated absorbed dose, Heart wall (F2, no voiding (355 MBq)): 6.61 mGy
- Estimated absorbed dose, Kidneys (F2, no voiding (355 MBq)): 93.4 mGy
- Estimated absorbed dose, Liver (F2, no voiding (355 MBq)): 14.6 mGy
- Estimated absorbed dose, Lower large intestine wall (F2, no voiding (355 MBq)): 4.26 mGy
- Estimated absorbed dose, Lungs (F2, no voiding (355 MBq)): 25.5 mGy
- Estimated absorbed dose, Muscle (F2, no voiding (355 MBq)): 3.45 mGy
- Estimated absorbed dose, Osteogenic cells (F2, no voiding (355 MBq)): 4.69 mGy
- Estimated absorbed dose, Ovaries (F2, no voiding (355 MBq)): 5.22 mGy
- Estimated absorbed dose, Pancreas (F2, no voiding (355 MBq)): 7.78 mGy
- Estimated absorbed dose, Red marrow (F2, no voiding (355 MBq)): 3.77 mGy
- Estimated absorbed dose, Remainder (F2, no voiding (355 MBq)): 4.65 mGy
- Estimated absorbed dose, Skin (F2, no voiding (355 MBq)): 2.31 mGy
- Estimated absorbed dose, Small intestine (F2, no voiding (355 MBq)): 8.35 mGy
- Estimated absorbed dose, Spleen (F2, no voiding (355 MBq)): 5.86 mGy
- Estimated absorbed dose, Stomach wall (F2, no voiding (355 MBq)): 4.40 mGy
- Estimated absorbed dose, Thymus (F2, no voiding (355 MBq)): 7.57 mGy
- Estimated absorbed dose, Thyroid (F2, no voiding (355 MBq)): 17.0 mGy
- Estimated absorbed dose, Upper, lower intestine wall (F2, no voiding (355 MBq)): 5.04 mGy
- Estimated absorbed dose, Urinary bladder wall (F2, no voiding (355 MBq)): 32.9 mGy
- Estimated absorbed dose, Uterus (F2, no voiding (355 MBq)): 47.2 mGy
- Effective dose (whole body) (F3 (117 MBq)): 2.67 mSv
- Estimated absorbed dose, Adrenals (F3 (117 MBq)): 2.50 mGy
- Estimated absorbed dose, Brain (F3 (117 MBq)): 1.60 mGy
- Estimated absorbed dose, Breasts (F3 (117 MBq)): 1.13 mGy
- Estimated absorbed dose, Gallbladder wall (F3 (117 MBq)): 2.95 mGy
- Estimated absorbed dose, Heart wall (F3 (117 MBq)): 2.26 mGy
- Estimated absorbed dose, Kidneys (F3 (117 MBq)): 21.0 mGy
- Estimated absorbed dose, Liver (F3 (117 MBq)): 5.81 mGy
- Estimated absorbed dose, Lower large intestine wall (F3 (117 MBq)): 1.47 mGy
- Estimated absorbed dose, Lungs (F3 (117 MBq)): 5.47 mGy
- Estimated absorbed dose, Muscle (F3 (117 MBq)): 1.29 mGy
- Estimated absorbed dose, Osteogenic cells (F3 (117 MBq)): 1.94 mGy
- Estimated absorbed dose, Ovaries (F3 (117 MBq)): 1.63 mGy
- Estimated absorbed dose, Pancreas (F3 (117 MBq)): 2.85 mGy
- Estimated absorbed dose, Red marrow (F3 (117 MBq)): 1.36 mGy
- Estimated absorbed dose, Remainder (F3 (117 MBq)): 1.61 mGy
- Estimated absorbed dose, Skin (F3 (117 MBq)): 0.945 mGy
- Estimated absorbed dose, Small intestine (F3 (117 MBq)): 3.30 mGy
- Estimated absorbed dose, Spleen (F3 (117 MBq)): 3.02 mGy
- Estimated absorbed dose, Stomach wall (F3 (117 MBq)): 1.68 mGy
- Estimated absorbed dose, Thymus (F3 (117 MBq)): 2.23 mGy
- Estimated absorbed dose, Thyroid (F3 (117 MBq)): 2.03 mGy
- Estimated absorbed dose, Upper, lower intestine wall (F3 (117 MBq)): 1.91 mGy
- Estimated absorbed dose, Urinary bladder wall (F3 (117 MBq)): 1.57 mGy
- Estimated absorbed dose, Uterus (F3 (117 MBq)): 3.93 mGy
- Effective dose (whole body) (F4 (167 MBq)): 3.90 mSv
- Estimated absorbed dose, Adrenals (F4 (167 MBq)): 3.19 mGy
- Estimated absorbed dose, Brain (F4 (167 MBq)): 2.79 mGy
- Estimated absorbed dose, Breasts (F4 (167 MBq)): 1.47 mGy
- Estimated absorbed dose, Gallbladder wall (F4 (167 MBq)): 3.08 mGy
- Estimated absorbed dose, Heart wall (F4 (167 MBq)): 4.15 mGy
- Estimated absorbed dose, Kidneys (F4 (167 MBq)): 28.1 mGy
- Estimated absorbed dose, Liver (F4 (167 MBq)): 6.41 mGy
- Estimated absorbed dose, Lower large intestine wall (F4 (167 MBq)): 2.09 mGy
- Estimated absorbed dose, Lungs (F4 (167 MBq)): 9.27 mGy
- Estimated absorbed dose, Muscle (F4 (167 MBq)): 1.67 mGy
- Estimated absorbed dose, Osteogenic cells (F4 (167 MBq)): 2.46 mGy
- Estimated absorbed dose, Ovaries (F4 (167 MBq)): 2.39 mGy
- Estimated absorbed dose, Pancreas (F4 (167 MBq)): 3.95 mGy
- Estimated absorbed dose, Red marrow (F4 (167 MBq)): 1.79 mGy
- Estimated absorbed dose, Remainder (F4 (167 MBq)): 2.14 mGy
- Estimated absorbed dose, Skin (F4 (167 MBq)): 1.19 mGy
- Estimated absorbed dose, Small intestine (F4 (167 MBq)): 6.82 mGy
- Estimated absorbed dose, Spleen (F4 (167 MBq)): 3.11 mGy
- Estimated absorbed dose, Stomach wall (F4 (167 MBq)): 2.19 mGy
- Estimated absorbed dose, Thymus (F4 (167 MBq)): 4.01 mGy
- Estimated absorbed dose, Thyroid (F4 (167 MBq)): 2.31 mGy
- Estimated absorbed dose, Upper, lower intestine wall (F4 (167 MBq)): 2.83 mGy
- Estimated absorbed dose, Urinary bladder wall (F4 (167 MBq)): 4.93 mGy
- Estimated absorbed dose, Uterus (F4 (167 MBq)): 6.49 mGy
- Effective dose (whole body) (Female n=4, mean±SD): 0.0262±0.00361 mSv/MBq
- Estimated dose, Adrenals (Female n=4, mean±SD): 0.0207±0.00119 mGy/MBq
- Estimated dose, Brain (Female n=4, mean±SD): 0.0161±0.0018 mGy/MBq
- Estimated dose, Breasts (Female n=4, mean±SD): 0.00903±0.000633 mGy/MBq
- Estimated dose, Gallbladder wall (Female n=4, mean±SD): 0.0219±0.00297 mGy/MBq
- Estimated dose, Heart wall (Female n=4, mean±SD): 0.0213±0.00289 mGy/MBq
- Estimated dose, Kidneys (Female n=4, mean±SD): 0.196±0.0451 mGy/MBq
- Estimated dose, Liver (Female n=4, mean±SD): 0.0426±0.00491 mGy/MBq
- Estimated dose, Lower, large intestine wall (Female n=4, mean±SD): 0.0128±0.000858 mGy/MBq
- Estimated dose, Lungs (Female n=4, mean±SD): 0.0598±0.0109 mGy/MBq
- Estimated dose, Muscle (Female n=4, mean±SD): 0.0104±0.00065 mGy/MBq
- Estimated dose, Osteogenic cells (Female n=4, mean±SD): 0.0150±0.00144 mGy/MBq
- Estimated dose, Ovaries (Female n=4, mean±SD): 0.0145±0.000479 mGy/MBq
- Estimated dose, Pancreas (Female n=4, mean±SD): 0.0256±0.00462 mGy/MBq
- Estimated dose, Red marrow (Female n=4, mean±SD): 0.0111±0.000499 mGy/MBq
- Estimated dose, Remainder (Female n=4, mean±SD): 0.0134±0.000535 mGy/MBq
- Estimated dose, Skin (Female n=4, mean±SD): 0.00734±0.000677 mGy/MBq
- Estimated dose, Small intestine (Female n=4, mean±SD): 0.0312±0.00733 mGy/MBq
- Estimated dose, Spleen (Female n=4, mean±SD): 0.0270±0.0139 mGy/MBq
- Estimated dose, Stomach wall (Female n=4, mean±SD): 0.0135±0.000943 mGy/MBq
- Estimated dose, Thymus (Female n=4, mean±SD): 0.0255±0.00826 mGy/MBq
- Estimated dose, Thyroid (Female n=4, mean±SD): 0.0223±0.0174 mGy/MBq

Reference: paper PMC13170702 (Nuclear medicine and biology, 2025)
